# Active and inactive are the calls of the source. No cut-off for these calls is given here.
# Assays:
# [1] = test system: dengue virus type 2; experiment: Antiviral activity against Dengue virus 2; format: functional, organism-based
# [2] = test system: Chikungunya virus; experiment: Antiviral activity against Chikungunya virus; format: functional, organism-based
# [3] = Cytotoxicity against human PBMC assessed as reduction in cell growth after 7 days by MTT assay; format: cell-based
# Method in brief: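 Percent cell viability plotted against compound concentration and fitted to quadratic curves; CC₅₀ is the concentration reducing cell growth by 50%.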
# [4] = test system: Zika virus; experiment: Antiviral activity against Zika virus; format: functional, organism-based
# [5] = test system: Human immunodeficiency virus 1; experiment: Antiviral activity against HIV1 LAI infected in PHA-P activated human PBMC assessed as reduction in viral replication preincubated with cells for 30 mins followed by viral infection and measured at day 7 post infection by reverse transcriptase activity-based assay; format: functional, organism-based; conditions: Human immunodeficiency virus 1, LAI
# Method in brief: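 PHA-P-activated PBMCs (1.5 × 10⁵ cells) pre-treated 30 min with increasing compound concentrations, then infected with HIV-1 LAI at 100 TCID₅₀; supernatants harvested day 7 post-infection and stored at −20 °C. Percent inhibition of RT activity plotted against concentration and fitted to quadratic curves to give EC₅₀. Mean from 3 blood donors.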
# [6] = test system: Human alphaherpesvirus 1; experiment: Antiviral activity against HSV-1; format: functional, organism-based
# [7] = test system: Human alphaherpesvirus 2; experiment: Antiviral activity against HSV-2; format: functional, organism-based
Compound,Activity [1],Activity [2],CC50 at 168 h [3],Activity [4],EC50 [5],Activity [6],Activity [7]
O=P(O)(O)CO[C@H]1C[C@@H](n2cnc3c(NC4CC4)ncnc32)C=C1I (racemic),inactive,inactive,≥ 10 µM,inactive,≥ 10 µM,inactive,inactive
O=P(O)(O)CO[C@H]1C[C@@H](n2cnc3c(O)ncnc32)C=C1I (racemic),inactive,inactive,≥ 10 µM,inactive,≥ 10 µM,inactive,inactive
Nc1nc(O)c2ncn([C@H]3C=C(I)[C@@H](OCP(=O)(O)O)C3)c2n1 (racemic),inactive,inactive,≥ 10 µM,inactive,≥ 10 µM,inactive,inactive
C[C@H](Cn1cnc2c(N)ncnc21)OCP(=O)(O)O [TENOFOVIR ANHYDROUS],,,≥ 10 µM,,1.1 µM,,
Nc1nc2c(ncn2[C@H]2C=C(F)[C@@H](OCP(=O)(O)O)C2)c(=O)[nH]1 (racemic),inactive,inactive,≥ 10 µM,inactive,≥ 10 µM,inactive,inactive
Nc1ncnc2c1ncn2[C@H]1C=C(I)[C@@H](OCP(=O)(O)O)C1 (racemic),inactive,inactive,≥ 10 µM,inactive,5.9 µM,inactive,inactive
Nc1ncnc2c1ncn2[C@H]1C=C(F)[C@@H](OCP(=O)(O)O)C1 (racemic),inactive,inactive,≥ 10 µM,inactive,0.88 µM,inactive,inactive

# Source: ChEMBL document CHEMBL4229355, “Synthesis of 3'-halo-5'-norcarbocyclic nucleoside phosphonates as potent anti-HIV agents” (Eur J Med Chem, 2018)
